CHRM4 agonist = human M4 muscarinic receptor agonists, primary screen, CHO-K1 cells, Fluo-8 calcium fluorescence; 0.14% of 360,000 active; activation, % at 3 µM; CHO-K1 hM4/Gqi5; vehicle 0%, full acetylcholine response 100%; Muscarinic acetylcholine receptor M4 (Homo sapiens), P08173;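 active = activation above the run mean over all test wells plus 3 SD, cut at about 32% in these data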;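 note: peak over basal fluorescence ratio per well then scaled between controls; 0% = DMSO wells and 100% = acetylcholine at EC100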
Target sequence (P08173 whole entry, looked up): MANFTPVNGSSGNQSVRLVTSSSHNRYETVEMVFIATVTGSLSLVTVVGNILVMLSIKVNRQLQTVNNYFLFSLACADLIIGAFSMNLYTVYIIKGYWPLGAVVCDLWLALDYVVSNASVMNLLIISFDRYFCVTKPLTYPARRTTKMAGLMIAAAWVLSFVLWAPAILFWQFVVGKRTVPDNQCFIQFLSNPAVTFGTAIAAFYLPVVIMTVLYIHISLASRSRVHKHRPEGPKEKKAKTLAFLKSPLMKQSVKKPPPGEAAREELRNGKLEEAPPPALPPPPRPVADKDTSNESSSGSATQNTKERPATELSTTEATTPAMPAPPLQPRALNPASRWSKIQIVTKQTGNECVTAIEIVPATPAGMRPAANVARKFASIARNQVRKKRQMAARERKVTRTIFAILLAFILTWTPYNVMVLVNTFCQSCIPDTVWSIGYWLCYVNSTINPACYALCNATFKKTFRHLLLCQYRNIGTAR
CHRM5 agonist = human M5 muscarinic receptor agonists, primary screen, CHO-K1 cells, Fluo-8 calcium fluorescence; Muscarinic acetylcholine receptor M5 (Homo sapiens), P08912; CHO-K1 hM5 cells; 0% DMSO wells, 100% maximal acetylcholine response; activation, % at 3 µM; 0.19% of 360,000 active;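 active = activation above the run's mean over test compounds plus 3 SD, cut at about 23% in these data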;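 note: signal is peak over basal fluorescence ratio across the kinetic read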
M4 PAM = human M4 muscarinic receptor positive allosteric modulators, primary screen, CHO-K1 cells, Fluo-8 calcium fluorescence. 0.4% of 360,000 active. activation, % at 3 µM. CHO-K1 hM4/Gqi5, ACh EC20; 0% = ACh EC20, 100% = maximal ACh. Muscarinic acetylcholine receptor M4 (Homo sapiens), P08173;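 active = activation above its plate's cutoff, the mean activation of sample wells plus 3 SD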
M5 antag = human M5 muscarinic receptor antagonists, primary screen, CHO cells, Fluo-8 calcium fluorescence. inhibition, % at 3 µM. 0.59% of 360,000 active. CHO-hM5 cells, ACh EC80. Muscarinic acetylcholine receptor M5 (Homo sapiens), P08912;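 active = inhibition above a per-plate cutoff, the mean of that plate's test compounds plus 3 SD, cut at about 27% in these data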;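 note: 0% = acetylcholine EC80 with DMSO and 100% = DMSO without agonist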
CHRM5 PAM = human M5 muscarinic receptor positive allosteric modulators, primary screen, CHO-K1 cells, Fluo-8 calcium fluorescence. 0.3% of 360,000 active. Muscarinic acetylcholine receptor M5 (Homo sapiens), P08912. CHO-K1 hM5, ACh EC20 PAM; 0% = ACh EC20, 100% = ACh EC100. activation, % at 3 µM. AID 624038, 2012;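 active = activation above the run cutoff, the mean activation of all test compounds plus 3 SD, cut at about 18% in these data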
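Test system: CHO-K1 hM5 cells / Doses: single-point, 3 µM nominal / Times: Post-acetylcholine fluorescence recording 140 s / Technique: Fluo-8 calcium fluorescence / Measure: Max/basal fluorescence ratio as % of EC20–EC100 ACh window / Benchmarks: low control EC20 acetylcholine (0%), high control EC100 acetylcholine (100%) / Replicates: one well per compound, no replicates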
CHRM4 antagonist = human M4 muscarinic receptor antagonists, primary screen, CHO cells, Fluo-8 calcium fluorescence; CHO-hM4 cells, ACh EC80; 0.73% of 360,000 active; inhibition, % at 3 µM; Muscarinic acetylcholine receptor M4 (Homo sapiens), P08173;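 active = inhibition above its plate's cutoff, the mean inhibition of sample wells plus 3 SD, cut at about 27% in these data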;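 note: 0% = acetylcholine EC80 with DMSO and 100% = DMSO without agonist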
Active calls of the source: *. Sampled rows, rich in hits. Any-hit rate of the full collection: about 1.9%.

SMILES | CHRM4 agonist | CHRM5 agonist | M4 PAM | M5 antag | CHRM5 PAM | CHRM4 antagonist
Cc1nn(C(C)C(=O)NCCc2ccco2)c(=O)c2nn(-c3ccccc3)c(C)c12 (stereo unspecified) | 15 | 0 | 51* | 21 | 23* | 17
Cc1cccc(N(C(=O)CNC(=O)c2ccco2)C(C(=O)NC2CCCC2)c2ccncc2)c1C (stereo unspecified) | 1 | -3 | 7 | 2 | 7 | -8
CC1=C(C(=O)OCC2CCCO2)C(c2ccc(C)cc2)C2=C(CCCC2=O)N1 (stereo unspecified) | 2 | -7 | 9 | -4 | 20* | -9
O=C(COC(=O)/C=C/c1ccccc1Cl)NC1CCCCCC1 | 1 | -1 | 11 | -8 | 0 | 3
Cc1cc2c(cc1S(=O)(=O)CCC(=O)NC1CCC(C)CC1)OCC(=O)N2 (stereo unspecified) | 21 | 3 | -6 | 14 | -12 | -9
COc1ccc(Nc2nnc(-c3ccc(O)cc3)c3ccccc23)cc1 | 1 | -14 | -9 | 2 | -3 | -11
COc1cccc(C(=O)OCC(=O)NCC2CCCO2)c1 (stereo unspecified) | 1 | 1 | 1 | 24 | -7 | 2
Cc1cc(C)nc(Nc2nc3ccccc3o2)n1 | 0 | -3 | -6 | 15 | -9 | -10
COc1ccccc1/C=C/C(=O)OCC(=O)c1c(N)n(C)c(=O)n(C)c1=O | 1 | 2 | 8 | 4 | 19* | 6
O=C1CC(SC(=NCc2ccc3c(c2)OCO3)Nc2ccccc2)C(=O)N1c1ccccc1 (stereo unspecified) | 1 | 0 | 24* | -7 | 14 | -19
CN(C)CCC(Oc1ccccc1OCc1ccccc1)c1ccccc1 (stereo unspecified) | 27 | -10 | -55 | 28* | -33 | -1
CNC(=O)CC1C(=O)N(C)C(=S)N1NC(=O)c1ccccc1 (stereo unspecified) | 3 | 5 | -5 | 9 | 1 | 1
COc1ccc(/C=C(/C#N)C(=O)Nc2cc(C)ccc2C)cc1C(=O)O | 1 | 2 | 29* | 2 | 1 | 4
Cc1ccc2nc(-c3ccc(NC(=S)NC(=O)CC(C)C)cc3)sc2c1 | 0 | 0 | 10 | -6 | -1 | -1
Cc1ccccc1C(=O)N1CCN(S(=O)(=O)c2cccs2)CC1 | 0 | -1 | 0 | -8 | 2 | 27*
CCn1c(SCC(=O)Nc2ccc(N3CCOCC3)cc2)nnc1-c1ccncc1 | 2 | -1 | -3 | 2 | 2 | -11
O=C(OCC(=O)N1N=C(c2ccc(Cl)cc2)CC1c1ccco1)c1cccnc1 (stereo unspecified) | 1 | 6 | 8 | -1 | 18* | -5
CCS(=O)(=O)c1ccc(O)c(NC(=O)CC2(CC(=O)O)CCCC2)c1 | 1 | 7 | 10 | -15 | 19* | -10
O=C(OCc1ccc(O)cc1)c1c(-c2ccsc2)oc2ccc(N3CCOCC3)cc12 | 0 | 0 | -2 | 14 | -1 | 10
Cc1cnccc1CNC(=O)CC1C(=O)NCCN1CC(C)(C)C (stereo unspecified) | 0 | 1 | -3 | -5 | 4 | 0
Cc1ccccc1Sc1ccc(N)cn1 | 4 | -3 | -15 | 23 | -8 | 33*
CCOC(=O)/C=c1\s/c(=C\c2ccc(C)cc2)c(=O)n1CC(=O)NCc1ccco1 | 1 | -3 | 19* | -2 | -2 | -17
COc1ccc(Cn2cc(F)c(=O)n(C)c2=O)cc1[N+](=O)[O-] | 1 | 3 | 0 | -9 | 18* | -7
Cc1ccc(Cl)cc1N1CCN(Cc2cc(=O)n3ccsc3n2)CC1 | 5 | 0 | 2 | -14 | 19* | -17
CCn1c(=O)cc(OCC(=O)NCc2cccs2)c2ccccc21 | 3 | -2 | -1 | -8 | -2 | -7
SMILES | CHRM4 agonist | CHRM5 agonist | M4 PAM | M5 antag | CHRM5 PAM | CHRM4 antagonist
Cc1cnc(CNC(=O)c2ccc3sc([C@@H]4O[C@H](CO)[C@H](O)[C@H](O)[C@H]4O)nc3c2)cn1 | 0 | -1 | -3 | 2 | -2 | 7
CCC(=O)N1CCCc2cc(S(=O)(=O)N3CCN(c4ccccn4)CC3)ccc21 | 6 | -6 | 0 | 8 | 33* | -5
CCCC(=O)OCCNc1cc(Sc2nccn2C)c2nonc2c1[N+](=O)[O-] | 2 | -2 | -4 | 21 | -10 | 36*
CCOC(=O)c1sc(NNC(=O)c2ccc(F)cc2)nc1C | 3 | 14 | 13 | 8 | 25* | -3
Cc1[nH]c2ccccc2c1C(=O)CSc1nc2ccccc2c(=O)n1CCCN1CCOCC1 | 25 | 4 | -14 | 20 | -20 | 27*
CCOC(=O)/C(=C\C=C1/Sc2ccccc2N1CC)C(C)=O | 52* | 36* | -29 | 10 | -15 | 4
CCOC(=O)N/N=C(\C)c1ccc(OC(F)F)cc1OC(F)F | -1 | -1 | -3 | 18 | -7 | 7
COc1ccc(CCNC(=O)c2ccc(CSc3ccccc3)o2)cc1 | 5 | -12 | -3 | 3 | -7 | -14
Cc1ccc(S(=O)(=O)N(C)C)cc1NC(=O)C1CCCCN1S(=O)(=O)c1ccccc1 (stereo unspecified) | 1 | -6 | 24* | 3 | -5 | -3
CSc1nc(N)nc(SCC(=O)Nc2ccc(Cl)cc2)c1C#N | 9 | 7 | -12 | 11 | -12 | 8
CCOC(=O)c1sc(NC(=O)Nc2ccc(Cl)cc2)cc1C | 17 | 7 | -16 | 38* | -27 | 33*
Cc1ccc(S(=O)(=O)Nc2cc3c(C(=O)Nc4ccccc4)c(C)oc3c3ccccc23)cc1 | 3 | -2 | 1 | 10 | -9 | -4
CCN(CC)c1ccc(/C=C(/C#N)C(=O)NC(C)C)o1 | 10 | 6 | 5 | 14 | -1 | 7
NC(=O)N1N=C2/C(=C/c3ccccc3)CCCC2C1c1ccccc1 (stereo unspecified) | 5 | 0 | 14 | 8 | -5 | 3
OCC1(Cc2ccc(F)cc2)CCCN(CCCC(F)(F)F)C1 (stereo unspecified) | 0 | -8 | -5 | -2 | -3 | 12
CCC(=O)c1ccc(SC(=O)N(C)C)cc1O | 10 | -4 | -38 | 11 | -14 | -1
CCCN(CC(=O)Nc1ccc(F)c(F)c1F)C(=O)C1CC(=O)N(Cc2ccccc2)C1 (stereo unspecified) | 3 | -2 | 21* | 6 | 0 | -12
